Hits are enriched below; roughly 9.4% of the tested compounds scored in any of these assays.
T cruzi inh = T. cruzi replication inhibition; 300,000 compounds, 1.4% hits; inhibition, % (concentration not given with the values); T. cruzi beta-gal in NIH3T3, luminescence, 90 h;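 active = mean inhibition across valid replicates above about 55%, limit read from the data; inconclusive = mean below that limit but half or more replicates reach it; inactive = mean below it, under half of replicates reach it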;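 also: signal also drops with host cell toxicity which is not excluded here; 0% = plate median of DMSO wells and 100% = zero luminescence signal; higher percent means less beta-gal luminescence so fewer parasites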
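System: mouse NIH/3T3 fibroblasts infected with β-gal-expressing T. cruzi Tulahuen C4 / Input: NIH/3T3 cells, 5,000 per well / Buffer or medium: Low-serum DMEM with 2% FBS / Probe or stimulus: 5000 reporter trypomastigotes per well / Schedule: ≥90 h infection period, 3 h prior cell attachment / Measured by: GalScreen luminescence, 60 min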
L major viab = inhibitors of Leishmania major promastigote growth; Leishmania major promastigotes, resazurin fluorescence viability; inhibition, % at 10 µM; 200,000 compounds, 9% hits; AID 1063; in the data active = inhibition above about 50%;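 also: promastigotes grown with compound for 44 hours at 28 °C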
CSC inhib = blocks cancer stem cells; 300,000 compounds, 1.1% hits; cancer stem cell-like cells viability, luminescence; inhibition, % at 7.5 µM; AID 2717; in the data active = inhibition above about 75%; inconclusive = no clear call, values can overlap the other calls; tested in HMLE shEcad cells
Beta cell apopt = blocks beta cell apoptosis. INS-1E cytokine-induced death, ATP luminescence, 48 h; percent of positive-control rescue, neutral wells zero. protection from apoptosis, % (concentration not given with the values). 300,000 compounds, 0.8% hits;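 active = Every replicate reaches about 75%, or at least half do and their mean reaches it too, limit read from the data; inconclusive = At least half of replicates reach the limit but their mean does not; inactive = Under half of replicates reach the limit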;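 also: 0% = cytokine-treated negative control wells and 100% = positive control rescue; higher means more ATP so stronger rescue from cytokine killing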
SKKanGAS inh = blocks kanamycin growth of S. pyogenes SKKanGAS strain | BacTiter-Glo, 6 h | inhibition, % at 7.5 µM | 300,000 compounds, 1.3% hits;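 active = mean replicate score, as percent of positive control median, at least 50; inconclusive = mean below 50 but one replicate at or above 50; inactive = mean and every replicate below 50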;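 also: strain carries kanamycin resistance gene driven by streptokinase promoter and grows in 40 µg/ml kanamycin; loss of luminescence reflects streptokinase promoter inhibition or plain growth inhibition; 0% = median of DMSO wells and 100% = positive control at its reference dose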
Mdm2 MdmX PPI = human Mdm2/MdmX binding inhibition; O15151+Q00987; SaOS-2 split-luciferase Mdm2/MdmX complementation, luminescence; inhibition, % at 8 µM; 330,000 compounds, 3% hits; AID 485346;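 active = inhibition of at least 50% at 8 µM in the primary screen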
Mdm2-MdmX conf = confirmation of human Mdm2/MdmX interaction inhibitors; shares compounds with Mdm2 MdmX PPI; Mdm2-MdmX binding, luminescent assay; inhibition, % at 8 µM; 10,000 compounds, 55% hits; AID 489028; in the data active = inhibition above about 40%
Full FLuc ctr = counter-screen for Mdm2/MdmX inhibitors: full-length luciferase; shares compounds with Mdm2 MdmX PPI; SaOS-2 full-length luciferase counterscreen, luminescence; inhibition, % at 8 µM; 6,200 compounds, 77% hits;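 active = mean inhibition at 8 µM reaching about 37%, which flags the compound as non-specific, limit read from the data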;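 also: p53-null SaOS-2 cells with luciferase driven by a doxycycline-inducible promoter; compound on cells about two nights before reading with doxycycline added after day one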
Starred values were filed as active, the others as inactive; ? = inconclusive; nt = not tested or not shown.

SMILES	T cruzi inh	L major viab	CSC inhib	Beta cell apopt	SKKanGAS inh	Mdm2 MdmX PPI	Mdm2-MdmX conf	Full FLuc ctr
CCOC(=O)c1sc2nc(CSc3ccccc3)nc(N3CCCN(C)CC3)c2c1C	?	100*	31	12	-8	74*	43*	63*
O=[N+]([O-])c1ccc(CNc2ccc(F)cc2)s1	16	nt	5	nt	5	11	nt	nt
CCc1ccn2cc(-c3ccc4c(c3)OCO4)nc2c1	4	nt	78*	21	47	62*	53*	92*
Cc1cc(-n2c(SCC(=O)Nc3ccc(Br)cc3)nc3n[nH]c(C)c3c2=N)ccc1Cl	7	nt	56	33	8	86*	43*	64*
COc1ccc(-c2nc(NC(=O)c3n[nH]c(=O)c4ccccc34)sc2C)cc1	7	63*	23	20	9	69*	36	nt
O=C(NCCCNC(=O)c1ccccc1)c1ccccc1	-3	nt	-9	nt	-5	6	nt	nt
CCC(=O)NC(c1cccs1)c1cc(Cl)c2cccnc2c1O (centres undefined)	59*	98*	119*	99*	66*	86*	76*	21
COc1ccc(NC(=O)C(=O)N/N=C\c2ccc(CNC(=O)C(=O)Nc3ccc(C)c(C)c3)o2)c(OC)c1	-19	nt	nt	nt	4	92*	46*	95*
O=C(CNc1ccc2ccccc2c1)N/N=C/C=C/c1cccc([N+](=O)[O-])c1	-21	0	28	-6	10	82*	12	nt
CCOC(=O)c1ccc(N=C2S/C(=C\c3cc(C)n(-c4cccnc4)c3C)C(=O)N2C)cc1	2	4	1	-18	15	66*	4	nt
Clc1ccc(SCCCCn2cncn2)cc1	-1	2	-4	-7	-1	-5	nt	nt
CCN(CC(=O)Nc1ccc(OC)cc1)C(=O)Cc1cccs1	-5	nt	nt	2	4	3	nt	nt
C=CCSc1nsc(NC(=O)Nc2ccc(F)cc2)n1	35	nt	101*	111*	75*	91*	89*	28
O=C(Nc1ccccc1C(=O)NCc1cccnc1)c1ccccc1Cl	3	nt	-10	2	-5	23	nt	nt
O=[N+]([O-])c1cc(-c2nc(-c3ccncc3)no2)ccc1Cl	-6	13	36	3	-7	99*	81*	23
COC(=O)c1[nH]c2c(c1C)C(=O)CC(c1cccs1)C2 (centres undefined)	12	20	2	17	-2	60*	58*	74*
COc1ccc(NS(=O)(=O)c2cc(NC(=O)c3ccccn3)ccc2OC)cc1Br	nt	nt	-17	0	nt	14	nt	nt
c1nc(CCO[C@H]2CCCCO2)cc2cc3c(cc12)OCO3	nt	nt	-2	-2	nt	56*	35	nt
Cc1ccc(CCN2C(=O)c3ccccc3C2C(=O)NCc2cccnc2)cc1 (centres undefined)	3	-4	-8	-1	1	4	nt	nt
O=C(Cn1cnc([N+](=O)[O-])c1)c1ccc(Cl)cc1	-1	nt	-1	-1	-4	33	nt	nt
Cc1ccc(N=Cc2nc(/C=C/c3cccc([N+](=O)[O-])c3)oc2O)cc1	-9	4	nt	-4	-9	94*	19	nt
CCOc1ccc(OCC)c(NC(=O)CCNS(=O)(=O)c2cc(Br)cnc2N)c1	11	nt	-12	1	-8	7	nt	nt
CN1CCC(N(C)S(=O)(=O)c2ccc(NC(=O)COc3ccc(Br)cc3Cl)cc2)CC1	?	nt	nt	3	14	63*	56*	72*
O=C(Nc1ccc(N2CCCC2)cc1)c1cccc(-c2cc3ccccc3oc2=O)c1	20	-2	-14	0	8	-2	nt	nt
CN(c1ccccc1)S(=O)(=O)c1ccc(NC(=O)c2ccc(F)cc2)cc1	14	nt	-4	nt	-2	16	nt	nt
SMILES	T cruzi inh	L major viab	CSC inhib	Beta cell apopt	SKKanGAS inh	Mdm2 MdmX PPI	Mdm2-MdmX conf	Full FLuc ctr
CN(C(=O)c1ccc2c(Cl)c3c(nc2c1)CCC3)c1ccccc1	10	8	nt	4	-15	-1	nt	nt
Cc1ccc2nc(C(F)(F)F)c(C#N)c(N)c2c1	19	68*	23	-34	1	85*	67*	26
Cc1cccc([C@@H]2[C@@H]3C(=O)N(Cc4ccccc4)C(=O)[C@@H]3[C@]3(Cc4ccccc4)C(=O)N(c4cccc(F)c4)C(=O)N23)c1	-7	nt	6	-8	-3	0	nt	nt
Cc1cc(/C=N/Nc2nc(N)ncc2[N+](=O)[O-])c(C)n1-c1ccccc1F	-6	nt	4	0	4	74*	84*	50*
CC1CCN(c2ccc(NC(=O)c3ccccc3[N+](=O)[O-])cc2)CC1	19	-5	-3	1	4	-24	nt	nt
Cc1ccc(C(=O)CNc2cccc([N+](=O)[O-])c2)cc1	7	-9	26	-2	-1	4	nt	nt
COc1ccc(C(=O)Nc2nc(CC(=O)NCCc3ccccc3OC)cs2)cc1	-12	nt	-3	0	23	17	nt	nt
COc1ccc(NS(=O)(=O)c2cc(OC)ccc2OC)cc1	11	nt	3	-3	2	-1	nt	nt
COc1ccc(C2c3ccc4ccccc4c3Oc3ncn(Cc4ccco4)c(=N)c32)cc1OC (centres undefined)	-3	58*	80*	-2	14	85*	54*	67*
O=C(CN1C(=O)c2cccnc2Oc2ccc(Cl)cc21)NCCC1=CCCCC1	3	nt	-19	0	1	1	nt	nt
Cc1ccc(NC(=O)CSc2nc3ccccc3c(=O)n2CCCN2CCCCC2)cc1Cl	56*	101*	20	29	3	100*	78*	55*
CCOC(=O)c1c(NC(=O)COc2ccccc2C#N)sc2c1CC(C)(C)NC2(C)C	39	nt	-2	7	14	51*	15	nt
O=C(Nc1ccc2oc(-c3ccncc3)nc2c1)c1ccc([N+](=O)[O-])o1	16	nt	nt	47	6	56*	44*	45*
Cc1ccc2c(c1)Oc1ccccc1C=C2C(=O)O	-9	-4	-7	-3	0	-3	nt	nt
O=c1cccc2c1c1cc[nH]c3ccc(=O)n2c31	5	nt	-11	-5	-8	73*	68*	53*
O=C(CN1C(=O)NC2(CCCCCCC2)C1=O)NCc1ccc(Cl)cc1	nt	nt	-7	-5	nt	-14	nt	nt
Nc1nc(N(Cc2ccccc2)Cc2ccccc2)nc(C(F)(F)F)n1	nt	nt	nt	3	nt	15	nt	nt
COc1ccc(C(=O)/C(C#N)=N/Nc2ccc([N+](=O)[O-])cc2)cc1	-11	56*	18	107*	11	90*	92*	51*

High-throughput results from PubChem BioAssay.
